# Hits are enriched below; roughly 1.5% of the tested compounds scored in any of these assays.
# SIRT5 inh – sirtuin-5 (human) deacylase inhibition | inhibition, % at 15 µM | Purified SirT5, succinyl-peptide AMC, trypsin-coupled fluorescence | AID 652115 | 330,000 compounds, 1.1% hits | Q9NXA8; in the data active = inhibition above about 15%; inconclusive = no clear call, values can overlap the other calls
# S100A4 MyoIIA – inhibitors of human S100A4 binding to myosin IIA peptide; P26447; S100A4/TAMRA-MyoIIA peptide fluorescence polarization; inhibition, % at 10.7 µM; 360,000 compounds, 0.14% hits;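 active = mean inhibition of at least 70% across replicates, with every replicate also reaching that level; inconclusive = mean inhibition reaches 70% but some replicates fall short; inactive = mean inhibition below 70%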
# Target sequence (P26447 whole entry, looked up): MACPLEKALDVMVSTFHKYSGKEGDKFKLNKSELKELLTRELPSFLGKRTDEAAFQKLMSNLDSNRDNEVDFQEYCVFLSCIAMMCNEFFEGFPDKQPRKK
#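 System – human S100A4 monomer protein, biochemical binding assay · Buffer or medium – Calcium-containing HEPES buffer, pH 7.2 · Timing – 5 min between mix addition and reading · Also added – TAMRA-labelled myosin IIA heavy-chain peptide probe, 5 nM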
# GSIS activator – primary screen for activators of insulin secretion dependent on glucose, INS-1E cells, GLuc reporter luminescence; activation, % at 16.6 µM; INS-1E GLuc reporter insulin secretion, 2-3 h; 370,000 compounds, 0.61% hits;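 active = lowest replicate activation of at least 40%, so every replicate reaches that level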;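 note: 0% = median of neutral control wells and 100% = median of IBMX positive control wells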
# ERp5 inh – inhibitors of human ERp5; Q15084; ERp5 insulin aggregation, absorbance 650 nm, 90 min; inhibition, % at 9.99 µM; 350,000 compounds, 0.05% hits; AID 651711;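 active = mean replicate inhibition above about 25%, with every replicate also reaching it, limit read from the data, passing the limit was not always enough; inconclusive = only one of those two criteria met; inactive = neither criterion met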
# PDI turbidity – blocks human protein disulfide isomerase activity | AID 588391 | PDI insulin aggregation turbidity, A650, 90 min | 350,000 compounds, 0.052% hits | inhibition, % at 10 µM;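 active = mean inhibition across replicates of 30% or more, whatever share of single replicates reach that level; inconclusive = mean inhibition below 30% while every single replicate reaches 30%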
# Target sequence (P07237 whole entry, looked up): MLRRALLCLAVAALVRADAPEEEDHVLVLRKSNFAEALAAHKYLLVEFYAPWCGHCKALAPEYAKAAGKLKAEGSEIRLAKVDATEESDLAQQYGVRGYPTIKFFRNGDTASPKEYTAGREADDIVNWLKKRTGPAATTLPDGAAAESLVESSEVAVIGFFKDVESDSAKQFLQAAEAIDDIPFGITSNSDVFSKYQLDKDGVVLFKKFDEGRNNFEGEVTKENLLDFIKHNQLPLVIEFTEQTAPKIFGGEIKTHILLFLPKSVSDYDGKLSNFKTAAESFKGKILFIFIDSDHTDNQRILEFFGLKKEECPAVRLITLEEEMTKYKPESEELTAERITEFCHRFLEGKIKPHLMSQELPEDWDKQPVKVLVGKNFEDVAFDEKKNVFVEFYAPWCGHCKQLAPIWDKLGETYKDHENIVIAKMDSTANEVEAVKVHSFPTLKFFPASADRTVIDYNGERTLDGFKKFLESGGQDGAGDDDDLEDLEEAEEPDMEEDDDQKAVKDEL
# Starred values were filed as active, the others as inactive; ? = inconclusive; . = no result given.
SMILES,SIRT5 inh,S100A4 MyoIIA,GSIS activator,ERp5 inh,PDI turbidity
COc1ccc(CCN(C)C(=O)c2oc3ccccc3c2C)cc1OC,-5,2,105*,0,7
Cc1ccc(C(=O)c2coc3ccc(O)c(Cl)c23)cc1,.,.,.,.,-4
COc1ccc(S(=O)(=O)N(C)C[C@H]2Oc3ccc(NC(=O)Cc4cn(C)c5ccccc45)cc3C(=O)N([C@H](C)CO)C[C@H]2C)cc1,3,-22,-6,3,.
O=C(N/N=C1\CCCc2ccccc21)c1ccccc1Cl,-1,3,-2,28*,5
COc1ccccc1NC(=O)COc1cccnc1[N+](=O)[O-],-3,-1,26,0,0
COc1cc(C(F)(F)F)c(C(=O)NCc2cccc(Cl)c2)cn1,0,-2,48*,7,13
O=C(O)c1cccc(NC(=O)c2cn(-c3ccccc3)nc2-c2ccncc2)c1,-3,-1,3,3,0
C[C@@H]1CN([C@H](C)CO)C(=O)c2cc(C#Cc3ccc(F)cc3)cnc2O[C@@H]1CN(C)CC1CC1,2,-6,-15,-4,.
Cc1cn(CC(=O)NCCCn2ccnc2)c(=O)[nH]c1=O,15*,2,20,-2,6
CO[C@@H]1CN(C)C(=O)c2ccc(NC(=O)c3ccc4c(c3)OCO4)cc2OC[C@@H](C)N(Cc2ccc3c(c2)OCO3)C[C@H]1C,0,80*,3,-2,.
CC(=O)Nc1ccc(NC(=O)C2CCCN2C(=O)Nc2ccccc2[N+](=O)[O-])cc1 (stereo not drawn),21*,1,7,16,-6
CNC[C@@H]1OCCCC[C@@H](C)Oc2ccc(NS(=O)(=O)c3ccc(C)cc3)cc2C(=O)N([C@H](C)CO)C[C@@H]1C,0,-2,6,-1,.
COc1ccc2c3c(n(C)c2c1)[C@H](CO)N(C(=O)c1ccc(F)cc1)CC31CN(C)C1,.,-3,11,3,.
CCc1ccc(OCC(=O)NC(=S)Nc2ccc(C)cc2C)c(Br)c1,.,.,41*,.,-5
CCOC(=O)c1cc(CC)sc1NC(=O)COC(=O)c1cnccn1,0,0,69*,2,2
CCOc1ccc(NC(=O)Cn2c(=O)n(CC3CCCO3)c(=O)c3ccccc32)cc1 (stereo not drawn),15*,-2,-21,5,-7
C[C@H](O)C#Cc1cnc2c(c1)C(=O)N([C@H](C)CO)C[C@H](C)[C@@H](CN(C)CC1CCCC1)O2,21*,8,11,10,.
C[C@H]1CN([C@@H](C)CO)C(=O)c2cc(-c3ccccc3F)cnc2O[C@@H]1CN(C)C(=O)C1CCC1,2,7,-12,3,.
COCC(=O)N(C)C[C@H]1Oc2cc(-c3ccccc3F)ccc2S(=O)(=O)N([C@@H](C)CO)C[C@@H]1C,-2,22,3,-2,.
COc1ccccc1NC(=O)N1CC(=O)N2[C@H](CO)[C@H](c3ccc(-c4ccc(F)cc4)cc3)[C@@H]2C1,3,110*,-24,-1,.
Cc1ccc(S(=O)(=O)Nc2ccc3c(c2)C(=O)N([C@H](C)CO)C[C@@H](C)[C@H](CN(C)C(=O)Nc2cccc4ccccc24)OCCCC[C@@H](C)O3)cc1,-1,8,-1,-2,.
COc1ccc(Nc2nc3ccccc3n3cnnc23)cc1Cl,-2,-4,6,0,2
C[C@@H]1CCCCO[C@H](CN(C)S(=O)(=O)c2ccccc2)[C@@H](C)CN([C@H](C)CO)C(=O)c2cc(NS(=O)(=O)c3ccc(F)cc3)ccc2O1,-3,-1,-20,0,.
CC(C)C#Cc1ccc2c(c1)O[C@H](CN(C)C(=O)Cc1ccccn1)[C@H](C)CN([C@H](C)CO)S2(=O)=O,5,-2,12,-4,.
NS(=O)(=O)c1cc(C(=O)NC2CCSc3ccccc32)ccc1Cl (stereo not drawn),43*,-3,8,9,-8
SMILES,SIRT5 inh,S100A4 MyoIIA,GSIS activator,ERp5 inh,PDI turbidity
C/C(=N/NC(=O)CNC(=O)CCc1ccccc1)c1ccc(Cl)c(Cl)c1,16*,-2,-3,2,-8
CC(C)C(=O)Nc1ccc(-c2nc3cccnc3o2)cc1,.,.,13,.,8
Cc1ccc(-c2cc(C(=O)OC3CCOC3=O)c3ccccc3n2)c(C)c1 (stereo not drawn),-2,1,56,3,5
COc1ccc(Cc2nc(-c3ccc(-n4cccc4)cc3)no2)cc1OC,-3,1,56*,1,.
COc1ccc(CN(C)C[C@H]2Oc3ccc(NC(=O)CCC(F)(F)F)cc3C(=O)N([C@H](C)CO)C[C@H]2C)cc1,-2,1,22,1,.
Cc1cc(N2C(=O)C(O)=C(C(=O)c3ccco3)C2c2cccc(O)c2)no1 (stereo not drawn),0,-1,7,0,0
Cn1c(=O)[nH]c(=O)c2c1nc(N1CCCC1)n2CCO,-1,-2,0,5,0
O=C(/C=C/c1ccc(Br)cc1)c1ccco1,1,-1,3,3,-12
COc1ccc(/C=C2\C(=O)OCc3cc(OC)c(OC)cc32)cc1OC,.,.,103*,.,-1
C[C@H](CO)N1C[C@H](C)[C@H](CN(C)CC2CCCCC2)OCCCC[C@H](C)Oc2ccc(NC(=O)Nc3ccc4c(c3)OCO4)cc2C1=O,-1,-54,-23,-15,.
Cc1ccccc1N1C(=O)CC(Sc2nnc(-c3ccccc3)o2)C1=O (stereo not drawn),.,.,.,.,1
CO[C@@H]1CC[C@H]2CCOc3c(C#N)cccc3C(=O)N(C)C[C@H](C)C(=O)N(C)C[C@H]1O2,13,122*,8,1,.
CCn1c(O)c(/C=C2\C=NN=C2c2ccccc2)sc1=S,-6,-6,-5,1,0
COCCNc1nc(NCc2ccccc2)nc2ccsc12,2,11,.,7,3
C[C@H](CO)N1C[C@H](C)[C@H](CN(C)S(=O)(=O)c2cn(C)cn2)Oc2ncc(C#Cc3ccccc3)cc2C1=O,-5,-4,.,36*,.
C[C@@H](NC(=O)C[C@H]1C=C[C@H](NC(=O)Cc2ccccn2)[C@@H](CO)O1)c1ccccc1,2,-8,27,-4,.
COc1ccc(CN(C)C[C@H]2Oc3ccc(NC(=O)Nc4ccc(C(F)(F)F)cc4)cc3C(=O)N([C@H](C)CO)C[C@@H]2C)cc1,-5,0,-13,4,.
CCOCCCn1c(SCC(=O)NC2CCCCC2)nc2ccccc2c1=O,.,-2,43*,-6,-2
Cc1cc(C)cc(NC2=C(N)C(=O)c3ccccc3C2=O)c1,16*,-7,1,3,1

# Compound activity: PubChem, Broad Institute
